Measured values as given in ChEMBL document CHEMBL1123595, “Synthesis and antilipolytic activities of quinolyl carbanilates and related analogues” (J Med Chem, 1987).

Tests used:
[1] = organism: Canis lupus familiaris; test: Percent inhibition of free fatty acid liberation at 100 uM was determined in Canine myocardial lipase assay
How it was run: (§1)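 Lipases were extracted from washed canine heart membranes with buffer, heparin and a little Triton X-100. The reaction ran in an oil-water emulsion of triolein with [3H]triolein tracer, 50 mM Tris pH 6.8 and 0.5% BSA. Compound was at 100 µM (3.0% DMSO final), tested in duplicate. Released [3H]oleic acid was extracted into hexane, separated from triolein and scintillation counted.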

[2] = organism: Rattus norvegicus; test: Percent inhibition of adipocyte lipolysis in rat adipocyte assay was determined at 30 uM concentration.; assay type: functional
How it was run: (§2)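 Abdominal fat pads from male rats (200–250 g) were collagenase-digested for 1 h at 37 °C in Krebs-bicarbonate buffer gassed with 95:5 O2/CO2, then washed twice. Cells were stimulated with epinephrine (3 µM) plus methylisobutylxanthine (10 µM). Compound was added from DMSO or water stock and incubated 1 h at 37 °C. The run was stopped on ice, and glycerol in the aqueous phase was measured by glycerol dehydrogenase (NAD→NADH).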

[3] = (§3) Concentration required for inhibition of free fatty acid liberation in Canine myocardial lipase assay; assay type: functional, tissue-based, Canis lupus familiaris, Myocardium
[4] = organism: Canis lupus familiaris; test: Percentage inhibition of free fatty acid liberation at 100 uM determined in canine myocardial lipase assay; assay type: functional; how it was run: as §1
[5] = organism: Rattus norvegicus; test: Percent inhibition of adipocyte lipolysis in rat adipocyte assay was determined at 3 uM; assay type: functional
How it was run: (§4)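 Abdominal fat pads from male rats (200–250 g) in Krebs-bicarbonate buffer gassed 95:5 O2/CO2, collagenase-digested 1 h at 37 °C, washed twice. Lipolysis stimulated with epinephrine (3 µM) plus methylisobutylxanthine (10 µM); compounds added from 20 mM DMSO or water stock (final DMSO 1%). Incubated 1 h at 37 °C under O2/CO2, stopped on ice. Medium glycerol measured by glycerol dehydrogenase (NAD to NADH).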

[6] = organism: Rattus norvegicus; test: Percent inhibition of adipocyte lipolysis in rat adipocyte assay was determined at 3 uM concentration.; assay type: functional; how it was run: as §4
[7] = organism: Rattus norvegicus; test: Percent inhibition of adipocyte lipolysis in rat adipocyte assay was determined at 200 uM concentration.; assay type: functional
How it was run: (§5)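 Rat adipocytes were prepared by collagenase digestion of abdominal fat pads from male rats (200–250 g) in gassed Krebs-bicarbonate buffer. Lipolysis was driven by 3 µM epinephrine plus 10 µM methylisobutylxanthine. Compound was added from a 20 mM DMSO or water stock to a final 200 µM (1% DMSO), then incubated 1 h at 37 °C under 95:5 O2/CO2. Released glycerol was quantified with glycerol dehydrogenase.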

[8] = organism: Rattus norvegicus; test: Percent inhibition of adipocyte lipolysis in rat adipocyte assay was determined at 100 uM concentration.; assay type: functional; how it was run: as §4
[9] = organism: Rattus norvegicus; test: Concentration required for inhibition of adipocyte lipolysis in rat adipocyte assay was determined; assay type: functional; how it was run: as §2
[10] = as §3; assay type: tissue-based, Canis lupus familiaris, Myocardium
[11] = organism: Rattus norvegicus; test: Concentration required for inhibition of adipocyte lipolysis in rat adipocyte assay was determined at 200 uM concentration.; assay type: functional; how it was run: as §5
[12] = organism: Rattus norvegicus; test: Inhibitory concentration (IC50) of adipocyte lipolysis in rat adipocyte assay was determined
[13] = organism: Rattus norvegicus; test: Concentration required for inhibition of adipocyte lipolysis in rat adipocyte assay was determined at 3 uM concentration.; assay type: functional; how it was run: as §4
[14] = organism: Rattus norvegicus; test: Percent inhibition of adipocyte lipolysis in rat adiposite assay was determined at 3 uM concentration.; assay type: functional; how it was run: as §4
[15] = organism: Rattus norvegicus; test: Percent inhibition of adipocyte lipolysis in rat adipocyte assay was determined at 100 uM; assay type: functional; how it was run: as §2

SMILES: COc1ccc(NC(=O)Oc2cccc3ncccc23)cc1
- inhibition [1]: 63%
- inhibition at 30 µM [2]: 1%

SMILES: Cc1cnc(C(=O)O)c[n+]1[O-] [ACIPIMOX]
- IC50 [3]: 39 µM

SMILES: O=C(Nc1cccc(Cl)c1)Oc1cccc2cccnc12
- inhibition [4]: 41%
- inhibition at 3 µM [5]: 5%

SMILES: O=C(Nc1ccccc1)Oc1cccc2cccnc12
- inhibition [4]: 69%
- inhibition at 3 µM [6]: 28%

SMILES: CCOC(=O)c1ccc(NC(=O)Oc2ccc3cccnc3c2)cc1
- inhibition at 200 µM [7]: 18%
- inhibition [1]: 46%

SMILES: COc1ccc(CC(=O)Oc2cccc3cccnc23)cc1
- inhibition [4]: 0%
- inhibition at 100 µM [8]: 74%

SMILES: O=C(NCCCCCCNC(=O)ON=C1CCCCC1)ON=C1CCCCC1
- IC50 [9]: 1 µM
- IC50 [3]: 4 µM

SMILES: COc1ccc(NC(=O)Oc2ccc(S(=O)(=O)O)c3cccnc23)cc1
- inhibition at 200 µM [7]: 14%
- inhibition [4]: 83%

SMILES: COc1ccccc1NC(=O)Oc1ccc2ncccc2c1
- IC50 [9]: 30 µM
- IC50 [10]: 42 µM

SMILES: O=C(O)c1cccnc1 [NIACIN]
- IC50 [10]: 13 µM

SMILES: Cc1ccc2cccc(OC(=O)Nc3ccccc3)c2n1
- inhibition [4]: 68%
- inhibition at 3 µM [6]: 29%

SMILES: COc1ccc(CNC(=O)Oc2cccc3cccnc23)cc1
- IC50 [9]: 5.8 µM
- inhibition [4]: 72%

SMILES: COc1ccc(NC(=O)Oc2ccc3cccnc3c2)cc1
- inhibition [4]: 60%
- inhibition at 30 µM [2]: 0%

SMILES: Cc1ccccc1NC(=O)Oc1ccc2cccnc2c1
- inhibition at 200 µM [11]: 20%
- inhibition [4]: 45%

SMILES: COc1ccccc1NC(=O)Oc1cccc2cccnc12
- IC50 [9]: 7 µM
- IC50 [10]: 40 µM

SMILES: Cc1ccc2cccc(OC(=O)Nc3ccc(Br)cc3)c2n1
- inhibition [4]: 68%
- inhibition at 3 µM [6]: 5%

SMILES: COc1ccccc1NC(=O)Oc1ccc2cccnc2c1
- IC50 [9]: 80 µM
- IC50 [10]: 48 µM

SMILES: COc1cccc(NC(=O)Oc2ccc3cccnc3c2)c1
- inhibition at 200 µM [7]: 25%
- inhibition [1]: 52%

SMILES: C[C@@H](NC(=O)Oc1cccc2cccnc12)c1ccccc1
- IC50 [9]: 35 µM
- inhibition [4]: 76%

SMILES: COc1ccc(NC(=O)Oc2cccc3cccnc23)cc1
- IC50 [3]: 17 µM
- IC50 [12]: 0.1 µM

SMILES: O=C(Nc1ccccc1)Oc1ccc(Cl)c2cccnc12
- inhibition [4]: 69%
- inhibition at 3 µM [6]: 4%

SMILES: COc1ccc(C(=O)Oc2cccc3cccnc23)cc1
- inhibition at 200 µM [7]: 49%
- inhibition [4]: 13%

SMILES: CCOC(=O)c1ccc(NC(=O)Oc2cccc3cccnc23)cc1
- IC50 [10]: 200 µM
- inhibition at 200 µM [7]: 44%

SMILES: COc1ccc(OC(=O)Nc2cccc3cccnc23)cc1
- inhibition [1]: 75%
- inhibition at 30 µM [2]: 3%

SMILES: O=C(Nc1ccccc1)Oc1c(Cl)cc(Cl)c2cccnc12
- inhibition at 200 µM [7]: 28%
- IC50 [3]: 56 µM

SMILES: COc1ccccc1NC(=O)Oc1cccc2ncccc12
- inhibition at 200 µM [7]: 31%
- IC50 [3]: 48 µM

SMILES: O=C(Nc1ccccc1Cl)Oc1ccc2cccnc2c1
- inhibition [4]: 6%

SMILES: Cc1ccccc1NC(=O)Oc1cccc2cccnc12
- inhibition at 3 µM [13]: 40%
- inhibition [4]: 7%

SMILES: O=C(Nc1ccccc1Cl)Oc1cccc2cccnc12
- inhibition [4]: 1%

SMILES: O=C(Nc1ccc(Br)cc1)Oc1cccc2cccnc12
- inhibition at 3 µM [6]: 5%
- IC50 [3]: 80 µM

SMILES: O=C(Nc1ccc(Cl)cc1)Oc1cccc2cccnc12
- inhibition [4]: 58%
- inhibition at 3 µM [6]: 52%

SMILES: CC(NC(=O)Oc1cccc2cccnc12)c1ccccc1 (centres undefined)
- IC50 [9]: 35 µM
- inhibition [1]: 74%

SMILES: COc1ccc(CCNC(=O)Oc2cccc3cccnc23)cc1
- inhibition [4]: 70%
- inhibition at 100 µM [8]: 98%

SMILES: Cc1cccc(NC(=O)Oc2cccc3cccnc23)c1
- Inhibition [14]: 84%
- inhibition [4]: 64%

SMILES: COc1ccccc1OC(=O)Nc1cccc2cccnc12
- IC50 [9]: 30 µM
- IC50 [10]: 20 µM

SMILES: COc1ccc(NC(=O)Oc2cccc3ccc(C)nc23)cc1
- IC50 [9]: 0.2 µM
- inhibition [4]: 68%

SMILES: COc1ccccc1NC(=O)Nc1cccc2cccnc12
- IC50 [10]: 73 µM
- inhibition at 200 µM [7]: 4%

SMILES: COc1ccc(NC(=O)COc2cccc3cccnc23)cc1
- inhibition at 100 µM [15]: 26%
- inhibition [1]: 7%

SMILES: COc1ccc(NC(=O)Oc2cccc3cccnc23)c(OC)c1
- IC50 [13]: 0.2 µM
- inhibition [4]: 65%

SMILES: COc1ccc(NC(=O)Oc2cccc3ocnc23)cc1
- IC50 [9]: 2.4 µM
- IC50 [3]: 7 µM

SMILES: COc1ccc(NC(=O)Oc2ccc3ncccc3c2)cc1
- inhibition [1]: 64%
- inhibition at 30 µM [2]: 8%

SMILES: O=C(Nc1cccc(C(F)(F)F)c1)Oc1cccc2cccnc12
- inhibition at 3 µM [13]: 7%
- inhibition [4]: 56%

SMILES: COc1ccc(CCNC(=O)Oc2ccc3cccnc3c2)cc1
- inhibition [4]: 97%
- inhibition at 100 µM [8]: 84%

SMILES: O=C(Nc1ccccc1C(F)(F)F)Oc1ccc2cccnc2c1
- inhibition [4]: 12%

SMILES: Cc1ccc(NC(=O)Oc2cccc3cccnc23)cc1
- Inhibition [14]: 76%
- inhibition [4]: 63%

SMILES: COc1cccc(NC(=O)Oc2cccc3cccnc23)c1
- IC50 [9]: 7 µM
- IC50 [3]: 18 µM

SMILES: COc1ccc(OC)c(NC(=O)Oc2cccc3cccnc23)c1
- IC50 [9]: 10 µM
- IC50 [3]: 48 µM
